Screens deposited in PubChem BioAssay by SRMLSC.
Lung fibro prol – blocks proliferation of human lung fibroblasts. viability, % at 10 µM. AID 719. LL 47 human lung fibroblast viability, ATP luminescence; stronger effect = lower value. 85,000 tested, 1.1% active;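 active = viability at or below 50% in the single dose screen; inactive = viability above 50%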;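 also: compound exposure lasted 72 h before the ATP readout; 100% = median luminescence of untreated cell-only wells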
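Times – overnight cell rest, 72 h compound treatment at 37 °C · Test system – human lung fibroblast line LL 47, low passage · Amount – 1,150 cells in each well · Controls – cell-only wells, no compound · Doses – 0.1% DMSO in all compound wells · Measured by – CellTiter-Glo luminescence · Buffer or medium – IMEM plus 15% FBS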
HUVEC inhibit – human endothelial cell proliferation inhibition; 86,000 tested, 1.1% active; viability, % at 10 µM (by protocol); HUVEC proliferation, CellTiter-Glo luminescence, 72 h; stronger effect = lower value;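 active = viability at or below 30%; inactive = viability above 30%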;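 also: 100% = median luminescence of DMSO-only cell control wells on each plate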
bCat KO growth – beta-catenin-lacking colon tumor cell growth suppression. HCT116 beta-catenin knockout viability, CellTiter-Glo, 60 h; stronger effect = lower value. viability, % at 10 µM. 140,000 tested, 1.5% active;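 active = viability at or under a set limit, the compound median less 4 SD, cut at about 6% in these data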;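 also: 0% = Hyamine 1622 control at 20 µM and 100% = untreated cell control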
PTEN del growth – growth suppressors of cells with PTEN tumor suppressor deletion | viability, % at 10 µM | AID 827 | HCT116 PTEN-null viability, CellTiter-Glo, 60 h; stronger effect = lower value | 140,000 tested, 1.2% active;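 active = viability at or below a set limit, 4 SD under the median of all tested compounds, cut at about 3.7% in these data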;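 also: PTEN knockout HCT116 line with beta catenin targeted HCT116 as companion control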
H69AR inhibit – growth inhibitors of human H69AR lung tumor cells. H69AR lung tumor viability, ATP luminescence, 72 h; stronger effect = lower value. viability, % at 10 µM. 85,000 tested, 6% active. AID 598;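 active = viability at or below 40%; inactive = viability above 40%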;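 also: multidrug resistant small cell line overexpressing MRP-1 efflux transporter; 100% = mean luminescence of untreated control wells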
Starred values were filed as active, the others as inactive; nt = no result shown. Only a selection was taken, and hits are over-represented in it overall.

SMILES | Lung fibro prol | HUVEC inhibit | bCat KO growth | PTEN del growth | H69AR inhibit
N=c1n(CCN2CCCCC2)c2ccccc2n1CC(O)c1ccc(Cl)c(Cl)c1 (stereo not given) | nt | nt | 0.9* | 1.1* | nt
Cc1noc(/C=C/N(C)C)c1S(=O)(=O)N1CCCC(C(=O)NC(C)c2ccccc2)C1 (stereo not given) | 105 | 78 | 68 | 85 | 110
CCOc1ccc(C(=O)NCCn2cc(SCC(=O)Nc3cc(C)on3)c3ccccc32)cc1 | 97 | 84 | 81 | 81 | 33*
CCC(C)(C)c1nnc(NC(=O)c2cccc([N+](=O)[O-])c2)s1 | nt | nt | 96 | 94 | nt
COc1ccccc1/C=c1\sc2nc(-c3ccco3)nn2c1=O | 97 | 97 | 92 | 109 | 36*
CCN1c2ccccc2NC2C1C(C(C)=O)C(=O)N2c1ccc(Cl)cc1 (stereo not given) | 79 | 54 | 75 | 69 | 18*
Cc1ccc(Cl)cc1N1CCN(C(=O)c2cc3c(=O)[nH]c4ccccc4c3n2C)CC1 | nt | nt | 5.6* | 6 | nt
O=C(Nc1ccccc1N1CCOCC1)C1CCN(S(=O)(=O)c2cccc(C(F)(F)F)c2)CC1 | nt | nt | 71 | 79 | nt
COc1ccc(NC(=S)NC(NC(=O)c2cccc(Cl)c2)C(Cl)(Cl)Cl)c([N+](=O)[O-])c1 (stereo not given) | 94 | 12* | 66 | 65 | 2.9*
Cc1oc2c(C)c(O)ccc2c(=O)c1-c1ccc2ccccc2n1 | nt | nt | 98 | 99 | nt
S=C(NCc1ccco1)N1CCN(Cc2ccc(Cl)cc2Cl)CC1 | nt | nt | 79 | 81 | nt
Cc1ccc2c(COn3nnc4ccc(S(=O)(=O)N(C)C)cc43)cc(=O)oc2c1C | 99 | 83 | 96 | 95 | 33*
COc1ccc(-c2cc(N)n(S(=O)(=O)c3c(F)c(F)c(F)c(F)c3F)n2)cc1OC | 2.6* | 2.2* | 5.7* | 2.1* | 1.4*
N#CC1=C(N)C(C#N)(C#N)C(c2cccnc2)C2CN(C(=O)OCc3ccccc3)CC=C12 (stereo not given) | 72 | 53 | 61 | 69 | 11*
O=S(Cc1cc(Oc2ccccc2)nc(-c2ccccc2)n1)c1ccccc1 (stereo not given) | nt | nt | 81 | 75 | nt
Cc1[nH]nc2c1C(c1ccoc1)C(C#N)=C(N)O2 (stereo not given) | 100 | 92 | 96 | 82 | 97
COc1ccc(CCNC(=O)C2CCN(Cc3nc(-c4ccccc4F)oc3C)CC2)cc1OC | 104 | 102 | 60 | 63 | 90
CCOC(=O)Cc1csc(NC(=O)c2cccs2)n1 | 105 | 100 | 88 | 88 | 96
CC1CN(S(=O)(=O)c2cccc(C(=O)OCC(=O)c3cccs3)c2)CC(C)O1 (stereo not given) | 98 | 103 | 98 | 101 | 108
Cc1ccccc1Nc1nc2nonc2nc1N1CCOCC1 | nt | nt | 96 | 94 | nt
Cc1cccc(C)c1OCC(=O)OC/C(O)=C(\C#N)c1nc2ccccc2[nH]1 | nt | nt | 10 | 11 | nt
CCc1ccc(CNCCNCC(C)O)cc1 (stereo not given) | nt | nt | 85 | 79 | nt
CN1CCN(C2=Cc3ccccc3Sc3cc(F)c(F)cc32)CC1 | 89 | 6.7* | 40 | 43 | 7.1*
CC(C)(C)c1ccc(C(=O)CC(=O)c2cc(Cl)ccc2O)cc1 | 46* | 7.6* | 29 | 24 | 25*
Cc1sc2nc(CN3CCCC3)nc(N3CCN(S(=O)(=O)c4cccs4)CC3)c2c1C | 70 | 6.4* | 33 | 39 | 67
SMILES | Lung fibro prol | HUVEC inhibit | bCat KO growth | PTEN del growth | H69AR inhibit
CC(NC(=O)c1ccccc1)c1nc2ccccc2n1Cc1ccc(C#N)cc1 (stereo not given) | 93 | 102 | 78 | 89 | 70
Cc1sc2nc(-c3cccs3)nc(N3CCCN(C)CC3)c2c1C | 56 | 21* | nt | nt | 24*
N=c1c(C(=O)NCc2ccc3c(c2)OCO3)cc2c(=O)n3ccccc3nc2n1Cc1cccnc1 | 92 | 87 | 77 | 72 | 72
COc1ccc(CCNC(=O)c2ccc3c(=O)n(Cc4ccco4)c(=S)[nH]c3c2)cc1OC | 101 | 41 | 92 | 78 | 11*
CCC(=O)N1C(Cc2ccccc2)COC1(C)C (stereo not given) | nt | nt | 98 | 93 | nt
COc1ccc(OC)c(S(=O)(=O)NC2CCN(Cc3ccccc3)CC2)c1 | 103 | 90 | 59 | 66 | 76
Clc1ccc(C(c2nnnn2C2CCCCC2)N(Cc2cccnc2)Cc2ccco2)cc1 (stereo not given) | 91 | 97 | 46 | 58 | 36*
CC1=CC(C)(C)Nc2ccc(OC(=O)C(C)N3C(=O)c4ccccc4C3=O)cc21 (stereo not given) | nt | nt | 2.0* | 1.3* | nt
COC(=O)c1c(S(=O)(=O)NCc2ccccc2)sc(C(=O)O)c1C | 95 | 91 | 94 | 103 | 101
CN(c1ccccc1)c1nc(-n2ccnc2)nc(-n2ccnc2)n1 | 88 | 83 | 100 | 94 | 32*
Cc1ccc2c(c1)N(CC(=O)NCc1cccs1)C(=O)CO2 | 104 | 107 | 108 | 102 | 101
CC(C)OCC(O)CS(=O)Cc1ccccc1 (stereo not given) | 104 | 90 | 95 | 89 | 97
COc1ccc(-c2cc(C(=O)N3CCN(c4ncccn4)CC3)c3ccccc3n2)c(OC)c1 | nt | nt | 71 | 59 | nt
Cc1ccc(S(=O)(=O)c2c(N)n(CCCO)c3nc4ccccc4nc23)cc1 | 96 | 87 | 87 | 81 | 83
COc1ccc(Cn2nnnc2CN(Cc2cc3cc(C)ccc3[nH]c2=O)C2CCCC2)cc1 | 89 | 78 | 66 | 54 | 51
Nc1nonc1C(=O)NCCNCc1c(OCc2ccccc2F)ccc2ccccc12 | 61 | 43 | 54 | 48 | 12*
O=C1/C(=C/c2cccnc2)Oc2cc(OS(=O)(=O)c3ccccc3)ccc21 | 105 | 91 | 81 | 71 | 3.4*
O=C(COc1ccc(Cl)cc1)Nc1ccccc1C(=O)NCc1ccco1 | 37* | 70 | 67 | 63 | 51
CCC(Sc1nc2ccccc2c2nc3ccccc3n12)C(=O)NCc1ccco1 (stereo not given) | 99 | 89 | 99 | 95 | 96
Cn1cc([N+](=O)[O-])c(C(=O)NCc2cc3cc(Cl)ccc3[nH]2)n1 | nt | nt | 73 | 70 | nt
CCOC(=O)c1ccc(N=C2C(=S)N(c3ccc(C(=O)OCC)cc3)C(=N)N2/N=C/c2ccccc2)cc1 | 92 | 74 | 92 | 94 | 0.9*
Cc1cccc(-c2nc(CSCC(=O)N3CCN(Cc4ccc5c(c4)OCO5)CC3)c(C)o2)c1 | 95 | 88 | 12 | 18 | 33*
COc1ccc(Cl)cc1-c1nc(-c2ccc(NC(=O)c3cccs3)cc2)no1 | nt | nt | 3.3* | 2.5* | nt
N/C(=N\S(=O)(=O)c1cccs1)c1ccccc1 | 94 | 88 | 91 | 101 | 96
C=C(C)CNC(=S)N/N=C(\C)c1ccc(Cl)s1 | nt | nt | 82 | 83 | nt
COc1ccc(OC)c(N=c2ssnc2Cl)c1 | nt | nt | 97 | 94 | nt
O=C(OCC#CCSc1nnc(-c2cccc3ccccc23)o1)c1cccs1 | 98 | 82 | 92 | 86 | 35*
CC(C)N1CC(O)=C(c2nc3ccccc3c(=O)[nH]2)C1=N | 99 | 87 | 82 | 79 | 93
